# Screening data from PubChem BioAssay.
# CAL PDZ FP-1: human CAL PDZ-peptide interaction inhibition; purified CAL PDZ, TMR-peptide fluorescence polarization, 1 h; inhibition, % at 20 µM; 330,000 tested, 0.02% active;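 active = highest replicate inhibition of at least 40%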;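 note: plate controls were DMSO neutral control wells for no effect and unlabeled competitor peptide control wells for full effect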
#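 material = purified tagged CAL PDZ domain construct (CerCALP) | compound dosing = 20 µM, one dose | times = 1 h at RT | measured by = fluorescence polarization from S- and P-plane intensities, G-factor corrected | read-out = inhibition from polarization loss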
# ARNT TACC3 PPI: disruptors of human ARNT/TACC3 interaction. Q9Y6A5. AlphaScreen His-ARNT PAS-B/GST-TACC3 binding, luminescence; TACC3 fragment carries E629A point mutation. inhibition, % at 9.99 µM. 390,000 tested, 0.66% active;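 active = mean inhibition of replicates at least 50% and at least half of replicates each reaching 50%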;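 note: 0% = complete ARNT plus TACC3 wells and 100% = ARNT alone without TACC3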
# CAL PDZ FP-2: blocks peptide binding to the human CAL PDZ domain; Q9HD26; purified CAL PDZ, TMR-peptide fluorescence polarization, 1 h; inhibition, % at 24.9 µM; AID 602252; 300,000 tested, 0.92% active;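 active = mean inhibition of at least 30% with at least half of replicates also reaching 30%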;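 note: 0% = DMSO neutral control and 100% = excess unlabeled competitor peptide PRC23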
# DYRK1A inh: blocks rat Dyrk1A kinase activity; 310,000 tested, 0.43% active; Q63470; AID 504441; ADP-Glo luminescence, NFATc1 peptide; inhibition, % at 12.5 µM; in the data active = inhibition above about 50%;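 note: plate controls were vehicle with enzyme for no effect and no enzyme for full effect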
# ADP-Glo artifact: interferes with ADP-Glo luciferase readout without Dyrk1A; shares compounds with DYRK1A inh; ADP-Glo luciferase artifact assay, no Dyrk1A, luminescence; AC50, µM (top dose mostly 12 µM), without a hit: at the highest dose activity change, negative = inhibition; 1,300 tested, under 10 active;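 active = fitted half-maximal dose AC50 no more than ten times the top valid tested dose, with luminescence dropping as dose rises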
# An asterisk follows results filed as active; . = no result given. The list is not random: actives were taken first. Their share in the collection is about 1.4%.
SMILES,CAL PDZ FP-1,ARNT TACC3 PPI,CAL PDZ FP-2,DYRK1A inh,ADP-Glo artifact
Cc1c(/C=N/N=C2\CCC3C4CCc5cc(O)ccc5C4CCC23C)cnn1C (configuration not stated),-1,5,0,-1,.
Cc1ccc(S(=O)(=O)N(CC(=O)NCCC2=CCCCC2)Cc2ccccc2)cc1,0,7,-1,1,.
COc1cccc(Nc2ncnc3ccccc23)c1,-1,1,-2,73*,9%
CCN1CCN(Cc2ccc(NC(=O)c3ccc(C)c(NC(=O)c4csc(-c5ccncc5)n4)c3)cc2C(F)(F)F)CC1,-7,38,-11,68*,6%
COCC(=O)N1CC[C@@H]2[C@H]1c1cc(C#Cc3ccccc3)ccc1N[C@@H]2CO,.,-6,.,.,.
C[C@@H]1CN([C@H](C)CO)C(=O)c2cc(NS(=O)(=O)c3ccc(Cl)cc3)ccc2O[C@@H](C)CCCCO[C@@H]1CN(C)CC1CCCCC1,.,-9,.,.,.
CC1=NN(c2ccccc2)C(=O)/C1=C/N(C)C,-2,16,6,-2,.
CC1(c2ccc3ccccc3c2)NC(=O)N(CC(=O)N2CCN(Cc3ccccc3)CC2)C1=O (configuration not stated),-1,10,-1,-3,.
COc1ccc(/C=C2\SC(=O)NC2=S)cc1OC,-2,12,-2,58*,8%
O=C1C=C(c2ccc3c(c2)OCO3)CCC1,0,4,-3,66*,9%
CCCOc1ccc(/C=N/NC(=O)CN2CCCCC2)cc1,-1,2,.,71*,10%
CCCNC(=O)N(C)C[C@H]1Oc2ncc(-c3cccc(C#N)c3)cc2C(=O)N([C@H](C)CO)C[C@@H]1C,.,-11,.,.,.
O=C(C[C@@H]1C[C@@H]2c3cc(NC(=O)Nc4ccccc4F)ccc3O[C@@H]2[C@@H](CO)O1)NC1CCCCC1,.,-7,.,.,.
CCOC(=O)C1CCCN(c2c(N3CCN(C4CCCCC4)CC3)c(=O)c2=O)C1 (configuration not stated),0,-2,.,60*,6%
O=C(Nc1ccc(F)cc1)C(=O)c1c(O)[nH]c2ccc([N+](=O)[O-])cc12,0,0,6,57*,7%
CC(=O)N[C@H]1CC[C@H](CCNC(=O)Nc2ccc(C(F)(F)F)cc2)O[C@H]1CO,.,-29,.,.,.
COCCOC(=O)N1C(=O)[C@@]2(c3ccccc31)[C@H](c1ccccc1OCCO)N1[C@H](c3ccccc3)[C@H](c3ccccc3)OC(=O)[C@H]1[C@@H]2C(=O)N1CCN(c2ncccn2)CC1,.,17,.,.,.
CCCCn1c(NCCO)nc2ccccc21,1,-4,.,58*,11%
COc1ccc2c3c(ccc2c1)C(=O)/C(=C/O)CC3,1,-4,-3,63*,9%
COc1ccc2nc3c(cc2c1)c(NC(=O)C1CCCO1)nn3CC(C)C (configuration not stated),-1,-59,0,79*,10%
Cc1c(NC(=S)N/N=C/C=C/c2ccc([N+](=O)[O-])cc2)c(=O)n(-c2ccccc2)n1C,0,-19,1,1,.
CCc1cc2c(=O)[nH]c(N3CCCC3)nc2s1,1,-4,1,-3,.
Cc1cc(=O)oc2ccc(OC(=O)c3cccc(S(=O)(=O)N4CCOCC4)c3)cc12,-4,-24,5,54*,5%
O=C(Cc1ccccc1)NCC(=O)OCC(=O)c1ccccc1Cl,-2,-2,-7,-8,.
O=C(c1ccc2nc[nH]c2c1)N1CCc2ccccc2C1,-1,-3,54*,.,.
SMILES,CAL PDZ FP-1,ARNT TACC3 PPI,CAL PDZ FP-2,DYRK1A inh,ADP-Glo artifact
Cc1noc(C)c1NC(=O)Nc1ccc2c(c1)C(=O)N(C)[C@@H]1CC[C@@H](CC(=O)N(C)C)O[C@H]1CO2,.,7,.,.,.
Nc1nc(Nc2ccccc2)nc2ccccc12,-3,3,0,56*,4%
COc1ccc(NC(=O)CSc2nnc(Cn3cnc4ccccc43)n2C)cc1,-2,1,-2,-3,.
O=C1c2cccnc2-c2ncccc21,-1,29,-4,11,.
Oc1ccc(/C=N/n2c(C3CCCCC3)n[nH]c2=S)c(O)c1,0,-6,-2,83*,9%
Cc1ccc(NC(=S)Nn2cnnc2)cc1,-2,.,-5,3,.
C[C@@H]1CN([C@H](C)CO)C(=O)c2cccc(NC(=O)Nc3cccc4ccccc34)c2O[C@@H]1CN(C)S(C)(=O)=O,.,-2,.,.,.
COc1cccc(-c2ccc([C@H]3[C@H](CO)N4CCCCN(C(=O)NC(C)C)C[C@@H]34)cc2)c1,.,6,.,.,.
C/C=N/NC(=O)c1cc(Br)ccc1O,0,.,-2,-6,.
COC(=O)c1sccc1NC(=O)CC1NCCNC1=O (configuration not stated),-1,1,130*,7,.
CCC(C)CCN1C(Nc2ccccc2)=NC[C@@H]1Cc1ccccc1 (some centres not stated),0,-1,4,57*,9%
Cc1cc2nncn2c2ccccc12,-2,-1,0,57*,9%
CCN(CC)CCCn1c2c(c(SCC(=O)Nc3cccc4ccccc34)nc1=O)CCC2,0,-6,-1,-1,.
CC[C@@H](C)[C@H](CNC)NC[C@@H](Cc1cccc2ccccc12)NCCc1cccc(C(F)(F)F)c1,0,23,0,55*,4%
CCOc1ncccc1C(=O)OCC(=O)Nc1nnc(-c2ccccc2)o1,0,54*,.,-11,.
OC[C@H]1[C@H](c2ccc(C#Cc3ccccc3)cc2)[C@@H]2CN(CC3CCOCC3)CCCCN12,.,7,.,.,.
COc1ccc(/C=C/C(=O)Nc2cccc(C(C)=O)c2)cc1,-4,.,9,56*,7%
C[C@H](CO)N1C[C@H](C)[C@@H](CN(C)Cc2ccccc2)Oc2ccc(NC(=O)CCN3CCOCC3)cc2C1=O,.,-2,.,.,.
COc1ccc(-c2nnc(SCC(=O)NC3CCCCC3)o2)cc1,-2,-5,8,-7,.
Cn1c2ccc(F)cc2c2nnc(SCC(=O)Nc3cccc(O)c3)nc21,.,9,1,9,.
COc1ccc(-c2cnnc(N/N=C/c3ccc(O)c(O)c3)n2)cc1,1,-1,-3,68*,8%
CC(C)c1nnc(NC(=O)Cn2nc(-c3ccc4c(c3)OCCO4)ccc2=O)s1,-2,23,.,58*,7%
CO[C@@H]1CN(C)C(=O)c2cc(NS(C)(=O)=O)ccc2OC[C@@H](C)N(Cc2ccccc2)C[C@@H]1C,.,-1,.,.,.
N#CCSc1nc(Nc2ccc3c(c2)OCO3)c2ccccc2n1,-6,7,.,60*,7%
O=C(CSc1nc(-c2ccco2)cc(C(F)(F)F)n1)NCCCn1ccnc1,-2,3,.,58*,8%
NC(=O)c1cc(Br)cc2c3c([nH]c12)CCCC3,-1,8,-3,55*,7%
O=C(COC(=O)C1CC(=O)N(C2CCCCC2)C1)c1ccc(F)cc1 (configuration not stated),0,-4,-3,2,.
